Results reported in PubChem BioAssay AID602394 (Broad Institute, 2012).
Values joined by “and” are separate entries in the source; they are usually repeats but may differ in a detail not shown here. Equal entries are not always repeated. Active and inactive are the calls of the source.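 How the source made its calls: active means falling signal, meaning toxicity, with AC50 at or below twice the top valid dose for that sample; inconclusive means flat curve showing 30 to 70% toxicity, or poor fit; inactive means the rest.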

Legend:
[1] = cytotoxicity in NIH 3T3 fibroblasts, dose response, cytotoxicity control for antifungal single agent project, cell-based, dry powder, set 2, plate reader (AID 602394); conditions: NIH 3T3 fibroblast viability, Alamar Blue fluorescence, 48 h
Outline: (§1)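 Test system: NIH 3T3 fibroblasts. Amount: 1,000 cells per well, plated overnight before dosing. Timing: 48 h compound exposure at 37 °C, then 2–3 h dye incubation. Benchmarks: geldanamycin at 10 µM as inhibition control. Medium: Optimem supplemented with 2.5% fetal bovine serum. Detection: Alamar Blue fluorescence, Ex 544/Em 590 nm.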

[2] = system: NIH 3T3 fibroblast viability, Alamar Blue fluorescence, 48 h; test: as above
Outline: as §1

| Structure (SMILES) | activity change, negative = toxicity ([1]; at 26 µM (top of the series)) | also measured |
| --- | --- | --- |
| Cc1ccc(N2C(=S)NC(=O)C2(C)C)cc1 | -5% (inactive) | – |
| CCOC(=O)N1C(=O)N(c2ccc(C)cc2)C2(CCCCC2)C1=O | 7.79% (inactive) | – |
| CC(C)N1C(=S)NC(=O)C12CCCCC2 | 47.5% (inactive) | – |
| CCOC(=O)N1C(=S)N(c2ccc(C)cc2)C2(CCCCC2)C1=NCc1ccccc1 | – | AC50 [2]: > 52 µM (inactive) |
| CCOC(=O)N1C(=O)C2(CCCCC2)N(c2ccccc2)C1=S | 17.3% (inactive) | – |
| CCOC(=O)N1C(=O)C2(CCC2)N(c2ccc(C)cc2)C1=S | -6.41% (inactive) | – |
| CCOC(=O)N1C(=S)NC(=O)C12CCCCC2 | 2.71% (inactive) | – |
| CCOC(=O)N1C(=O)C2(CCCCC2)N(c2ccc(C(C)(C)C)cc2)C1=S | – | AC50 [2]: 16.5 µM |
| CCOC(=O)N1C(=O)C2(CCCCC2)N(c2cccc(C)c2)C1=S | – | AC50 [2]: 24.2 µM |
| Cc1ccc(N2C(=O)NC(=O)C23CCCCC3)cc1 | -10.2% (inactive) | – |
| CCOC(=O)N1C(=O)C2(CCCCC2)N(c2ccccc2C)C1=S | -14% (inactive) | – |
| O=C1NC(=S)N(c2ccc(F)cc2)C12CCCCC2 | 10.6% (inactive) | – |
| Cc1ccc(N2C(=S)N(C)C(=O)C23CCCCC3)cc1 | -4.95% (inactive) and -14.4% (inactive) | – |
| CCOC(=O)N1C(=O)C2(CCCC2)N(c2ccc(C)cc2)C1=S | 8.13% (inactive) | – |
| CCOC(=O)N1C(=O)C2(CCCCC2)N(C(C)C)C1=S | -8.87% (inactive) | – |
| Cc1ccc(N2CC(=O)NC2=O)cc1 | 22.5% (inactive) | – |
| CCOC(=O)N1C(=O)C2(CCCCC2)N(c2ccc(C(C)C)cc2)C1=S | – | AC50 [2]: 13.8 µM |
| Cc1ccc(N2CC(=O)NC2=S)cc1 | – | AC50 [2]: 20.7 µM |
| CCOC(=O)N1C(=O)C2(CCCCC2)N(c2ccc(Cl)cc2)C1=S | – | AC50 [2]: 22.3 µM |
| CCCCN1C(=O)N(c2ccc(C)cc2)C2(CCCCC2)C1=O | -35.3% (inactive) | – |
| Cc1ccc(N2C(=S)NC(=O)C23CCC3)cc1 | 25% (inactive) | – |
| CCOC(=O)N1C(=O)C2(CCCCC2)N(c2ccc(CC)cc2)C1=S | – | AC50 [2]: 19.5 µM |
| CCOC(=O)N1C(=O)C2(CCCCC2)N(Cc2ccccc2)C1=S | -2.91% (inactive) | – |
| O=C1NC(=S)N(c2ccccc2)C12CCCCC2 | 52.9% (inactive) | – |

| Structure (SMILES) | activity change, negative = toxicity ([1]; at 26 µM (top of the series)) | also measured |
| --- | --- | --- |
| CCOC(=O)N1C(=O)C2(CCCCC2)N(c2ccc(C(F)(F)F)cc2)C1=S | – | AC50 [2]: 12.5 µM |
| Cc1ccc(N2C(=S)N(C(=O)OCc3ccccc3)C(=O)C23CCCCC3)cc1 | – | AC50 [2]: 6.98 µM |
| CCOC(=O)N1C(=O)C2(CCCCC2)N(c2ccc(OC)cc2)C1=S | 21.1% (inactive) | – |
| Cc1ccc(N2C(=S)N(C(=O)OC(C)C)C(=O)C23CCCCC3)cc1 | – | AC50 [2]: > 52 µM (inactive) |
| O=C1NC(=S)N(Cc2ccccc2)C12CCCCC2 | 5.77% (inactive) | – |
| Cc1ccc(N2C(=O)N(C)C(=O)C23CCCCC3)cc1 | -27.1% (inactive) | – |
| CCOC(=O)N1C(=O)C2(CCOCC2)N(c2ccc(C)cc2)C1=S | 8.99% (inactive) | – |
| Cc1ccc(N2C(=O)C3(CCCCC3)NC2=S)cc1 | -13% (inactive) | – |
| Cc1ccc(N2C(=S)N(S(C)(=O)=O)C(=O)C23CCCCC3)cc1 | -8.26% (inactive) | – |
| Cc1ccc(N2C(=S)NC(=O)C23CCOCC3)cc1 | 29.4% (inactive) | – |
| CCCCN1C(=O)N(c2ccc(C)cc2)C2(CCCCC2)C1=S | – | AC50 [2]: 20.9 µM |
| CCCc1ccc(N2C(=S)N(C(=O)OCC)C(=O)C23CCCCC3)cc1 | -15.8% (inactive) | – |
| CC1/C=C/C=C\C=C\C=C\C=C\C=C\C=C\C(O[C@H]2OC(C)C(O)C(N)C2O)CC2OC(O)(CC(O)CC(O)C(O)CCC(O)CC(O)CC(=O)OC(C)C(C)C1O)CC(O)C2C(=O)O (stereo partly drawn) | – | activity change, negative = toxicity ([1]; at 2.6 µM (top of the series)): -14.9% (inactive) |
| CCOC(=O)N1C(=O)C(C)(C)N(c2ccc(C)cc2)C1=S | 14.6% (inactive) | – |
| Cc1ccc(N2C(=S)NC(=O)C23CCCCC3)cc1 | 12.5% (inactive) | – |
| CCOC(=O)N1C(=O)C2(CCCCC2)N(c2ccc(C#N)cc2)C1=S | 10.9% (inactive) | – |
| CCCC(=O)N1C(=O)C2(CCCCC2)N(c2ccc(C)cc2)C1=S | – | AC50 [2]: 18.8 µM |
| CCOC(=O)N1C(=O)C2(CCCCC2)NC1=S | 4.41% (inactive) | – |
| Cc1ccc(N2C(=S)N(C(=O)Oc3ccccc3)C(=O)C23CCCCC3)cc1 | 0.942% (inactive) | – |
| CCOC(=O)N1C(=O)C2(CCCCC2)N(c2ccc(F)cc2)C1=S | -18.1% (inactive) | – |
| Cc1ccc(N2C(=O)C(=O)NC2=S)cc1 | 3.56% (inactive) | – |
| CCCCN1C(=O)C2(CCCCC2)N(c2ccc(C)cc2)C1=S | – | AC50 [2]: 24.2 µM |
| CCOC(=O)N1C(=O)C2(CCCCC2)N(c2ccc(-c3ccccc3)cc2)C1=S | – | AC50 [2]: 9.81 µM |
| O=C1NC(=S)NC12CCCCC2 | 3.57% (inactive) | – |
